Test results as given in ChEMBL document CHEMBL1157578, “Design, synthesis, and biological evaluation of novel water-soluble triptolide derivatives: Antineoplastic activity against imatinib-resistant CML cells bearing T315I mutant Bcr-Abl” (Bioorg Med Chem, 2010).
Activity calls are given as the source filed them. The calls are words filed in the database; no cut-off is given here.

Key:
[1] = Cytotoxicity against human KBM5 cells harboring wild type Bcr-Abl after 72 hrs by MTT assay; conditions: KBM5, 72 h
[2] = Cytotoxicity against human KBM5 cells harboring Bcr-Abl T315I mutant after 72 hrs by MTT assay; assay type: functional, cell-based; conditions: KBM5, 72 h
[3] = test system: KBM5; assay: Induction of apoptosis in human KBM5 cells harboring wild type Bcr-Abl assessed as PARP cleavage at 50 to 100 uM after 18 hrs by Western blot analysis; assay type: functional, cell-based
[4] = Cytotoxicity against human KBM5 cells harboring wild type Bcr-Abl after 72 hrs by MTS assay; assay type: functional, cell-based; conditions: KBM5, 72 h
How it was run: (§1)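 KBM5 (wild-type p210 Bcr-Abl) or KBM5-T315I cells in IMDM + 10% heat-inactivated FCS. The T315I subline was kept in 1 µM imatinib, removed 2–3 days before assay. Cells incubated 72 h with increasing concentrations. Viability by MTS at 490 nm, as percent of control; IC50 from dose–response curves.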

[5] = test system: KBM5; assay: Cytotoxicity against human KBM5 cells harboring wild type Bcr-Abl at 0.001 to 17 uM after 72 hrs by MTS assay; assay type: functional, cell-based; how it was run: as §1
[6] = Downregulation of Bcr-Abl protein level in human KBM5 cells harboring wild type Bcr-Abl after 18 hrs by Western blot analysis; assay type: functional, cell-based
How it was run: (§2)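 Cells exposed for 18 h at the indicated concentrations. Whole-cell lysates made in RIPA buffer with phosphatase and protease inhibitors. Western blot for Bcr-Abl (c-Abl C-19), phospho-c-Abl Y245, phospho-RNA polymerase II, PARP, and actin as loading control.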

[7] = test system: Mus musculus; assay: Toxicity in BALB/c nu/nu mouse xenografted with human KBM5 cells harboring Bcr-Abl T315I mutant assessed as mortality at 0.5 mg/kg/day, ip for 2 weeks administered on day 14 after tumor implantation; assay type: organism-based; design: route intraperitoneal; conditions: in vivo, 336 h
How it was run: (§3)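 Male nu/nu BALB/c mice (6–8 weeks) received 3 × 10⁷ KBM5-T315I cells subcutaneously in the flank. At about 50 mm³ (day 14) they were randomized, 4 per group, to daily ip drug in normal saline or the same volume of saline for two weeks. Body weight, feeding and motor activity were monitored, along with morbidity and mortality. At the end, blood was taken for AST, ALT, LDH and complete blood count.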

[8] = test system: Mus musculus; assay: Toxicity in BALB/c nu/nu mouse xenografted with human KBM5 cells harboring Bcr-Abl T315I mutant assessed as occurrence of myelosuppression at 0.5 mg/kg/day, ip for 2 weeks administered on day 14 after tumor implantation; assay type: organism-based; design: route intraperitoneal; conditions: in vivo, 336 h; how it was run: as §3
[9] = test system: Mus musculus; assay: Toxicity in BALB/c nu/nu mouse xenografted with human KBM5 cells harboring Bcr-Abl T315I mutant assessed as effect on feeding behavior at 0.5 mg/kg/day, ip for 2 weeks administered on day 14 after tumor implantation; assay type: organism-based; design: route intraperitoneal; conditions: in vivo, 336 h; how it was run: as §3
[10] = test system: Mus musculus; assay: Toxicity in BALB/c nu/nu mouse xenografted with human KBM5 cells harboring Bcr-Abl T315I mutant assessed as increase in blood alanine aminotransferase level at 0.5 mg/kg/day, ip for 2 weeks administered on day 14 after tumor implantation; assay type: organism-based; design: route intraperitoneal; conditions: in vivo, 336 h; how it was run: as §3
[11] = test system: KBM5; assay: Induction of apoptosis in human KBM5 cells harboring Bcr-Abl T315I mutant assessed as PARP cleavage at 50 to 100 uM after 18 hrs by Western blot analysis; assay type: functional, cell-based
[12] = test system: Mus musculus; assay: Toxicity in BALB/c nu/nu mouse xenografted with human KBM5 cells harboring Bcr-Abl T315I mutant assessed as change in body weight at 0.5 mg/kg/day, ip for 2 weeks administered on day 14 after tumor implantation; assay type: organism-based; design: route intraperitoneal; conditions: in vivo, 336 h; how it was run: as §3
[13] = Cytotoxicity against imatinib-resistant mouse 32D cells harboring Bcr-Abl T315I mutant after 72 hrs by MTS assay; assay type: functional, cell-based
How it was run: (§4)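 32D myeloid cells stably expressing wild-type or T315I Bcr-Abl, maintained in RPMI 1640 + 10% FBS. Treated with increasing concentrations for 72 h. Viability by MTS, optical density at 490 nm.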

[14] = Cytotoxicity against imatinib-resistant human KBM5 cells harboring Bcr-Abl T315I mutant after 72 hrs by MTS assay; assay type: functional, cell-based; conditions: KBM5, 72 h; how it was run: as §1
[15] = test system: Mus musculus; assay: Toxicity in BALB/c nu/nu mouse xenografted with human KBM5 cells harboring Bcr-Abl T315I mutant at 0.5 mg/kg/day, ip for 2 weeks administered on day 14 after tumor implantation by pilot dose-finding test; assay type: organism-based; design: route intraperitoneal; conditions: in vivo, 336 h
[16] = test system: KBM5; assay: Antitumor activity against Bcr-Abl T315I mutant expressing human KBM5 cells xenografted in BALB/c nu/nu mouse assessed as decrease in tumor volume at 0.5 mg/kg/day, ip for 2 weeks administered on day 14 after tumor implantation; assay type: functional, organism-based
How it was run: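 KBM5-T315I cells, 3 × 10⁷, injected s.c. into the flanks of male nu/nu BALB/c mice aged 6–8 weeks. Dosing began at about 50 mm³ on day 14: 0.5 mg/kg/d i.p. in normal saline for two weeks, with saline controls and four mice per group. Calipers every other day; volume = a² × b × 0.4.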

[17] = test system: HeLa; assay: Inhibition of RNA polymerase 2 in human HeLa cells assessed as decrease in polymerase 2 phosphorylation at 50 to 100 nM after 18 hrs by Western blot analysis; assay type: cell-based
[18] = Downregulation of Bcr-Abl mRNA level in human KBM5 cells harboring Bcr-Abl T315I mutant at 50 to 100 nM after 18 hrs by semi-quantitative RT-PCR analysis; assay type: functional, cell-based
How it was run: (§5)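 KBM5 and KBM5-T315I cells exposed to 50 or 100 nM, or control medium, for 18 h. Bcr-Abl and GAPDH mRNA measured by semi-quantitative RT-PCR; products run on 1% agarose and stained with ethidium bromide.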

[19] = test system: KBM5; assay: Inhibition of RNA polymerase 2 in human KBM5 cells harboring Bcr-Abl T315I mutant assessed as decrease in polymerase 2 phosphorylation after 18 hrs by Western blot analysis; assay type: cell-based; how it was run: as §2
[20] = Cytotoxicity against NHFB after 72 hrs by MTS assay; design: species or system Homo sapiens
How it was run: (§6)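 MEF and NHFB fibroblasts cultured in DMEM + 10% FCS. Exposed to increasing concentrations for 72 h. Viability by MTS reagent, optical density at 490 nm.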

[21] = test system: KBM5; assay: Cytotoxicity against imatinib-resistant human KBM5 cells harboring Bcr-Abl T315I mutant at 0.001 to 17 uM after 72 hrs by MTS assay; assay type: functional, cell-based; how it was run: as §1
[22] = Downregulation of Bcr-Abl protein level in human KBM5 cells harboring Bcr-Abl T315I mutant after 18 hrs by Western blot analysis; assay type: functional, cell-based; how it was run: as §2
[23] = test system: MEF; assay: Cytotoxicity against MEF after 72 hrs by MTS assay; assay type: cell-based; conditions: Mus musculus; how it was run: as §6
[24] = test system: Mus musculus; assay: Toxicity in BALB/c nu/nu mouse xenografted with human KBM5 cells harboring Bcr-Abl T315I mutant assessed as increase in blood aspartate aminotransferase level at 0.5 mg/kg/day, ip for 2 weeks administered on day 14 after tumor implantation; assay type: organism-based; design: route intraperitoneal; conditions: in vivo, 336 h; how it was run: as §3
[25] = test system: Mus musculus; assay: Toxicity in BALB/c nu/nu mouse xenografted with human KBM5 cells harboring Bcr-Abl T315I mutant assessed as effect on motor activity at 0.5 mg/kg/day, ip for 2 weeks administered on day 14 after tumor implantation; assay type: organism-based; design: route intraperitoneal; conditions: in vivo, 336 h; how it was run: as §3
[26] = test system: DU-145; assay: Inhibition of RNA polymerase 2 in human DU145 cells assessed as decrease in polymerase 2 phosphorylation at 50 to 100 nM after 18 hrs by Western blot analysis; assay type: cell-based
[27] = Downregulation of Bcr-Abl mRNA level in human KBM5 cells harboring wild type Bcr-Abl at 50 to 100 nM after 18 hrs by semi-quantitative RT-PCR analysis; assay type: functional, cell-based; how it was run: as §5
[28] = test system: Mus musculus; assay: Toxicity in BALB/c nu/nu mouse xenografted with human KBM5 cells harboring Bcr-Abl T315I mutant assessed as morbidity at 0.5 mg/kg/day, ip for 2 weeks administered on day 14 after tumor implantation; assay type: organism-based; design: route intraperitoneal; conditions: in vivo, 336 h; how it was run: as §3
[29] = Downregulation of Bcr-Abl protein level in mouse 32D cells harboring Bcr-Abl T315I mutant after 18 hrs by Western blot analysis; assay type: functional, cell-based; how it was run: as §2
[30] = test system: KBM5; assay: Inhibition of RNA polymerase 2 in human KBM5 cells harboring wild type Bcr-Abl assessed as decrease in polymerase 2 phosphorylation after 18 hrs by Western blot analysis; assay type: cell-based; how it was run: as §2
[31] = Downregulation of Bcr-Abl protein level in mouse 32D cells harboring wild type Bcr-Abl after 18 hrs by Western blot analysis; assay type: functional, cell-based; how it was run: as §2
[32] = Cytotoxicity against mouse 32D cells harboring wild type Bcr-Abl after 72 hrs by MTS assay; assay type: functional, cell-based; how it was run: as §4
[33] = test system: HCT-116; assay: Inhibition of RNA polymerase 2 in human HCT116 cells assessed as decrease in polymerase 2 phosphorylation at 50 to 100 nM after 18 hrs by Western blot analysis; assay type: cell-based

Q: With `Cc1ccc(NC(=O)c2ccc(CN3CCN(C)CC3)cc2)cc1Nc1nccc(-c2cccnc2)n1` [IMATINIB] as the compound, how does the IC50 [1] read?
A: The IC50 was 0.28 µM.

Q: And the IC50 [2]?
A: Its IC50 is 5.4 µM.

Q: With `CC(C)[C@]12O[C@H]1[C@@H]1O[C@@]13[C@H]1CCC4=C(COC4=O)[C@@H]1C[C@@H]1O[C@@]13[C@@H]2OC(=O)CN1CCOCC1` as the compound, how does the Activity [3] read?
A: Its Activity is “Active”.

Q: What about the IC50 [4] of the same compound?
A: Its IC50 is 0.0525 µM.

Q: And the Activity [5]?
A: The Activity was “Active”.

Q: And the Activity [6]?
A: Its Activity is “Dose-dependent effect”.

Q: And the Activity [7]?
A: The Activity was “Non-toxic”.

Q: And the Activity [8]?
A: Its Activity is “Non-toxic”.

Q: And the Activity [9]?
A: The Activity was “Non-toxic”.

Q: And the Activity [10]?
A: Its Activity is “Non-toxic”.

Q: And the Activity [11]?
A: The Activity was “Active”.

Q: What about the Activity [12] of the same compound?
A: The Activity was “Non-toxic”.

Q: What about the IC50 [13] of the same compound?
A: Its IC50 is 0.08 µM.

Q: And the IC50 [14]?
A: Its IC50 is 0.0207 µM.

Q: What about the Activity [15] of the same compound?
A: The Activity was “Non-toxic”.

Q: What about the Activity [16] of the same compound?
A: The Activity was “Active”.

Q: What about the inhibition [17] of the same compound?
A: The inhibition was “Active”.

Q: And the Activity [18]?
A: Its Activity is “Active”.

Q: And the inhibition [19]?
A: The inhibition was “Dose-dependent effect”.

Q: And the IC50 [20]?
A: Its IC50 is 10.4 µM.

Q: What about the Activity [21] of the same compound?
A: The Activity was “Active”.

Q: What about the Activity [22] of the same compound?
A: Its Activity is “Dose-dependent effect”.

Q: What about the IC50 [23] of the same compound?
A: Its IC50 is 11.5 µM.

Q: And the Activity [24]?
A: The Activity was “Non-toxic”.

Q: What about the Activity [25] of the same compound?
A: The Activity was “Non-toxic”.

Q: And the inhibition [26]?
A: Its inhibition is “Active”.

Q: And the Activity [27]?
A: The Activity was “Active”.

Q: And the Activity [28]?
A: Its Activity is “Non-toxic”.

Q: What about the Activity [29] of the same compound?
A: Its Activity is “Dose-dependent effect”.

Q: What about the inhibition [30] of the same compound?
A: The inhibition was “Dose-dependent effect”.

Q: What about the Activity [31] of the same compound?
A: Its Activity is “Dose-dependent effect”.

Q: And the IC50 [32]?
A: The IC50 was 0.07 µM.

Q: And the inhibition [33]?
A: The inhibition was “Active”.
